Activity calls are given as the source filed them. No cut-off for these calls is given here.
Tests used:
Prothrombin [1] = target: T1, Prothrombin (Homo sapiens, UniProt P00734); assay: Inhibition of human thrombin
How it was run: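 Human plasma thrombin was assayed at 37 °C in Tris pH 8.3. […] Initial rate was read at 405 nm, in duplicate. IC50 was obtained from a four-parameter logistic fit.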

Coagulation factor X [2] = target: T2, Coagulation factor X (Homo sapiens, UniProt P00742); assay: Inhibition of factor 10a
How it was run: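 Human factor Xa (FX activated with Russell's viper venom) at about 5 mU was preincubated with inhibitor (0–250 µM final) for 15 min at 37 °C. […] IC50 came from a four-parameter logistic fit.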

Plasminogen = Plasminogen (Homo sapiens, UniProt P00747); assay: Inhibition of human plasmin
How it was run: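 Plasmin from human plasma at about 5 mU was preincubated with inhibitor (0–250 µM final) for 15 min at 37 °C. Substrate was S-2366 at 580 µM in Tris pH 7.4. Initial rate was read at 405 nm, in duplicate. IC50 came from a four-parameter logistic fit.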

[3] = target: Tissue-type plasminogen activator (Homo sapiens, UniProt P00750); assay: Inhibition of human recombinant tPA
[4] = target: T3, Urokinase-type plasminogen activator (Homo sapiens, UniProt P00749)
[5] = target: T3, Urokinase-type plasminogen activator; remark: listed apart in the source
Homo sapiens [6] = species on record: Homo sapiens; assay: Selectivity index, ratio of IC50 for human recombinant tPA to IC50 for human uPA
Homo sapiens [7] = species on record: Homo sapiens; assay: Selectivity index, ratio of IC50 for human plasmin to IC50 for human uPA
How it was run: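 Selectivity index is IC50(plasmin)/IC50(uPA). Plasmin: human plasma-derived, about 5 mU, 580 µM S-2366, Tris pH 7.4. uPA: human, about 1 mU, 250 µM S-2444, 50 mM Tris pH 8.8. Both had 15 min preincubation at 37 °C, 405 nm initial rates in duplicate, and a four-parameter logistic fit.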

Prothrombin [8] = target: T1, Prothrombin; assay: Inhibition of human thrombin at 250 uM
How it was run: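 Human plasma thrombin was assayed at 37 °C in Tris pH 8.3. IC50 was obtained from a four-parameter logistic fit.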

Homo sapiens [9] = species on record: Homo sapiens; assay: Selectivity index, ratio of IC50 for human factor 10a to IC50 for human uPA
Homo sapiens [10] = species on record: Homo sapiens; assay: Selectivity index, ratio of IC50 for human thrombin to IC50 for human uPA
How it was run: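 Selectivity index is IC50(thrombin)/IC50(uPA). Thrombin: human plasma-derived, about 5 mU, 580 µM S-2366, Tris pH 8.3. uPA: human, about 1 mU, 250 µM S-2444, 50 mM Tris pH 8.8. Both had 15 min preincubation at 37 °C, 405 nm initial rates in duplicate, and a four-parameter logistic fit.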

Coagulation factor X [11] = target: T2, Coagulation factor X; assay: Inhibition of factor 10a at 250 uM
Prothrombin [12] = target: T1, Prothrombin; assay: Inhibition of thrombin at 100 uM
Coagulation factor X [13] = target: T2, Coagulation factor X; assay: Inhibition of factor 10a at 62 uM

Sequence of Tissue-type plasminogen activator (P00750 whole entry): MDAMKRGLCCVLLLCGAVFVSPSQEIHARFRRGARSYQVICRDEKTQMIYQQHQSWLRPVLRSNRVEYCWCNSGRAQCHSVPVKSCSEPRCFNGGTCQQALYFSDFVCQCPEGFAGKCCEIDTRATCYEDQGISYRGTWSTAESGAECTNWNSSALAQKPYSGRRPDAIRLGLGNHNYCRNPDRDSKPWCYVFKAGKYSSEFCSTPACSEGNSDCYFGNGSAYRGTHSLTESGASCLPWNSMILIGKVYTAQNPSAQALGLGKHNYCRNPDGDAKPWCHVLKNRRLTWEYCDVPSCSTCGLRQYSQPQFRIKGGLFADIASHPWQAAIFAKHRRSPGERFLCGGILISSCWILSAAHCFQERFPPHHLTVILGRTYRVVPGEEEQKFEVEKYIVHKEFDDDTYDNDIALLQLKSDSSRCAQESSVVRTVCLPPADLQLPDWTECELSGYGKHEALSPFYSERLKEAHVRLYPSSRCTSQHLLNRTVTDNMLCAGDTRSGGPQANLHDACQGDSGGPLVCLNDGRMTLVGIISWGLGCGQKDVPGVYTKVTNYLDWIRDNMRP
T2 sequence (P00742 41-179 limits assumed): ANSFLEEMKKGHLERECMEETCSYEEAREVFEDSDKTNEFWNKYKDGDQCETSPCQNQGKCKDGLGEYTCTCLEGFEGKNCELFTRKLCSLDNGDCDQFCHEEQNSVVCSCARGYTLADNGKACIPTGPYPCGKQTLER
T2 sequence (P00742 235-488 limits assumed): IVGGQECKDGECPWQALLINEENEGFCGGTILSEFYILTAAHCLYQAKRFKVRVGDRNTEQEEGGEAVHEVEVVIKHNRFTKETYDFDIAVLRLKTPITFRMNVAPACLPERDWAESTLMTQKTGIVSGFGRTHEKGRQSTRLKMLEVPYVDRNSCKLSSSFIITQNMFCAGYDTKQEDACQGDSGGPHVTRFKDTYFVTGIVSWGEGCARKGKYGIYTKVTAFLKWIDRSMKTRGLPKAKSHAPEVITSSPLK
Sequence of Plasminogen (P00747 97-580 limits assumed): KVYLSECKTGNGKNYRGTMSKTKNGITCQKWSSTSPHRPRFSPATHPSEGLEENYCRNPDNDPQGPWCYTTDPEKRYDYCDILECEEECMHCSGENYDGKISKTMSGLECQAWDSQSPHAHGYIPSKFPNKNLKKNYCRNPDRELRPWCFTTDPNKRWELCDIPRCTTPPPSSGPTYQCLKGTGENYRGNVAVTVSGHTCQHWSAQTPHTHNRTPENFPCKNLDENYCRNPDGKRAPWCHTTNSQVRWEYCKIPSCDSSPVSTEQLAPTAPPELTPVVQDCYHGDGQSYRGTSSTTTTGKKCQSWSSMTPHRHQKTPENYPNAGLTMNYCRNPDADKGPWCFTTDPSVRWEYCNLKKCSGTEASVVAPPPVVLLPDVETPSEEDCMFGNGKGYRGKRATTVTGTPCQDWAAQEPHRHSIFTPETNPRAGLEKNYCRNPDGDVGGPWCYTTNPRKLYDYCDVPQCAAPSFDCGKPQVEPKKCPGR
Sequence of Plasminogen (P00747 581-810 limits assumed): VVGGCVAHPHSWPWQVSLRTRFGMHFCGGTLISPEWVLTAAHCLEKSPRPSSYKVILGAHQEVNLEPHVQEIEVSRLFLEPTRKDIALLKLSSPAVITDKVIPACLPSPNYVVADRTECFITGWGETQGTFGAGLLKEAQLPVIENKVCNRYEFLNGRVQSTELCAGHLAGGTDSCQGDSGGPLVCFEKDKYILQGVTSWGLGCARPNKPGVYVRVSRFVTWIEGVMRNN

SMILES: N=C(N)Nc1ccc(CNC(=O)OCc2ccccc2)cc1
- Ki (Prothrombin [1]): > 1000 µM
- Ki (Coagulation factor X [2]): > 1000 µM
- Ki (Plasminogen): > 1000 µM
- Ki [3]: > 1000 µM

SMILES: CCOC(=O)NC(Cc1ccc(NC(=N)N)cc1)P(=O)(Oc1ccccc1)Oc1ccccc1 (stereo not drawn)
- Kapp [4]: 40000 M⁻¹ s⁻¹

SMILES: N=C(N)Nc1ccc(CC(NC(=O)OCc2ccccc2)P(=O)(Oc2ccccc2)Oc2ccccc2)cc1 (stereo not drawn)
- Kapp [4]: 42000 M⁻¹ s⁻¹

SMILES: N=C(N)c1ccc(C(NC(=O)OCc2ccccc2)P(=O)(Oc2ccccc2)Oc2ccccc2)cc1 (stereo not drawn)
- Kapp [4]: 43 M⁻¹ s⁻¹

SMILES: N=C(N)Nc1ccc(CC(NC(=O)c2ccccc2)P(=O)(Oc2ccccc2)Oc2ccccc2)cc1 (stereo not drawn)
- Kapp [4]: 2400 M⁻¹ s⁻¹

SMILES: CC(=O)NC(Cc1ccc(NC(=N)N)cc1)P(=O)(Oc1ccccc1)Oc1ccccc1 (stereo not drawn)
- Kapp [4]: 1.4e+06 M⁻¹ s⁻¹
- IC50 [5]: 0.0072 µM

SMILES: CC(C)c1cc(C(C)C)c(S(=O)(=O)NC(Cc2ccc(NC(=N)N)cc2)P(=O)(Oc2ccccc2)Oc2ccccc2)c(C(C)C)c1 (stereo not drawn)
- Kapp [4]: 1600 M⁻¹ s⁻¹
- Ratio IC50 (Homo sapiens [6]): 60
- Ratio IC50 (Homo sapiens [7]): 500
- inhibition (Prothrombin [8]): 60%
- Ratio IC50 (Homo sapiens [9]): 80

SMILES: CC(=O)Nc1ccc(OP(=O)(Oc2ccc(NC(C)=O)cc2)C(Cc2ccc(NC(=N)N)cc2)NC(=O)OCc2ccccc2)cc1 (stereo not drawn)
- Kapp [4]: 80000 M⁻¹ s⁻¹
- Ratio IC50 (Homo sapiens [6]): 1700
- Ratio IC50 (Homo sapiens [7]): 200
- Ratio IC50 (Homo sapiens [10]): 90
- Ratio IC50 (Homo sapiens [9]): 23000

SMILES: CS(=O)(=O)NC(Cc1ccc(NC(=N)N)cc1)P(=O)(Oc1ccccc1)Oc1ccccc1 (stereo not drawn)
- Kapp [4]: 140000 M⁻¹ s⁻¹
- IC50 (Prothrombin [1]): 125 µM
- IC50 (Coagulation factor X [2]): 250 µM

SMILES: N=C(N)c1ccc(CC(NC(=O)OCc2ccccc2)P(=O)(Oc2ccccc2)Oc2ccccc2)cc1 (stereo not drawn)
- Kapp [4]: 2000 M⁻¹ s⁻¹
- inhibition (Coagulation factor X [11]): 65%

SMILES: CC(=O)Nc1ccc(OP(=O)(Oc2ccc(NC(C)=O)cc2)C(Cc2ccc(NC(=N)N)cc2)NS(C)(=O)=O)cc1 (stereo not drawn)
- Kapp [4]: 210000 M⁻¹ s⁻¹
- Ratio IC50 (Homo sapiens [6]): 1000
- Ratio IC50 (Homo sapiens [7]): 550
- inhibition (Coagulation factor X [11]): 55%
- Ratio IC50 (Homo sapiens [10]): 700

SMILES: N=C(N)Nc1ccc(CC(NS(=O)(=O)c2cccc3ccccc23)P(=O)(Oc2ccccc2)Oc2ccccc2)cc1 (stereo not drawn)
- Kapp [4]: 7300 M⁻¹ s⁻¹

SMILES: N=C(N)c1ccc(CCC(NC(=O)OCc2ccccc2)P(=O)(Oc2ccccc2)Oc2ccccc2)cc1 (stereo not drawn)
- Kapp [4]: 140 M⁻¹ s⁻¹
- Ratio IC50 (Homo sapiens [6]): 70
- Ratio IC50 (Homo sapiens [7]): 7
- Ratio IC50 (Homo sapiens [10]): 20
- Ratio IC50 (Homo sapiens [9]): 15

SMILES: C[C@H](NC(=O)[C@@H](CO)NS(=O)(=O)Cc1ccccc1)C(=O)NCc1ccc(NC(=N)N)cc1
- Ki (Plasminogen): 40 µM
- Ki [3]: > 2.5 µM
- Activity (Prothrombin [12]): inactive
- Ki [5]: 0.016 µM

SMILES: N=C(N)Nc1ccc(CC(NS(=O)(=O)Cc2ccccc2)P(=O)(Oc2ccccc2)Oc2ccccc2)cc1 (stereo not drawn)
- Kapp [4]: 19000 M⁻¹ s⁻¹
- inhibition (Coagulation factor X [13]): 59%

SMILES: C[C@H](NC(=O)[C@@H](CO)NS(=O)(=O)Cc1ccccc1)C(=O)NC(Cc1ccc(NC(=N)N)cc1)P(=O)(Oc1ccccc1)Oc1ccccc1 (stereo partly drawn)
- IC50 (Coagulation factor X [2]): 33.5 µM
- IC50 [5]: 0.004 µM

SMILES: N=C(N)NCCCC(NC(=O)OCc1ccccc1)P(=O)(Oc1ccccc1)Oc1ccccc1 (stereo not drawn)
- Kapp [4]: 100 M⁻¹ s⁻¹
- Ratio IC50 (Homo sapiens [6]): 50
- IC50 (Prothrombin [1]): 0.78 µM
- Ratio IC50 (Homo sapiens [7]): 35
- inhibition (Coagulation factor X [11]): 70%
- Ratio IC50 (Homo sapiens [10]): 0.9
- IC50 (Plasminogen): 30 µM
- IC50 [3]: 44 µM
- IC50 [5]: 0.84 µM
